Test results: the EternaBench riboswitch data

What was measured:
MS2 coat protein [1] = experiment: apparent Kd, MS2 coat protein; higher = weaker binding; RNA-MaP array; tryptophan 2.4 mM where present
Outline: (§1)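 Green signal from SNAP-549-labelled MS2 coat protein was normalised to red-channel RNA signal and to the median Fmax of control clusters. The protein was titrated from 0.7 or 1.5 nM, doubling to 3 µM, without and then with constant ligand, over designs transcribed by stalled E. coli RNA polymerase on Illumina sequencing-chip clusters, in 100 mM Tris-HCl pH 7.5, 80 mM KCl, 4 mM MgCl2, BSA, DTT, yeast tRNA and Tween-20. The apparent Kd is the median of filtered per-cluster binding-curve fits.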

MS2 coat protein [2] = experiment: apparent Kd, MS2 coat protein; higher = weaker binding; RNA-MaP array; theophylline 2 mM where present
Outline: as §1

[3] = designed as: ON switch for tryptophan, no ligand
[4] = ligand present: tryptophan, designed as: ON switch for tryptophan
[5] = designed as: ON switch for theophylline, no ligand
[6] = ligand present: theophylline, designed as: ON switch for theophylline
[7] = designed as: OFF switch for theophylline, no ligand
[8] = ligand present: theophylline, designed as: OFF switch for theophylline

| Sequence | apparent Kd (MS2 coat protein [2]; [5]) | apparent Kd (MS2 coat protein [2]; [6]) | apparent Kd (MS2 coat protein [2]; [7]) | apparent Kd (MS2 coat protein [2]; [8]) | other results |
| --- | --- | --- | --- | --- | --- |
| AAAGAUCGGAAACGAUCGGCGGCUUGGGCGCGAGGACCGGUACGGCCGCCACUCGGGAAACAUGAGGAUCACCCAUGUUGCUUCU |  |  |  |  | apparent Kd (MS2 coat protein [1]; designed as: OFF switch for tryptophan, no ligand): 10.9 nM; apparent Kd (MS2 coat protein [1]; ligand present: tryptophan, designed as: OFF switch for tryptophan): 12 nM |
| AACAUCACAACGGCCGCCACUGCACAUGACAACAUGAGGAUCACCCAUGUGGAUCACCCAUGUCCCAGGACCGGGUUAUGAGGAU |  |  |  |  | apparent Kd (MS2 coat protein [1]; [3]): 29.1 nM; apparent Kd (MS2 coat protein [1]; [4]): 25.9 nM |
| AACAUGAGGAUCACCCAUGUCCCAUGUGAACGAGGACCGGUACGGCCGCCACUCGAAUAAGGCGGCACAUGAGGAUCACCCACAU |  |  |  |  | apparent Kd (MS2 coat protein [1]; [3]): 168 nM; apparent Kd (MS2 coat protein [1]; [4]): 373 nM |
| ACACAUGAGGAUCACCCAUGUCCAAUAGAUACCAGUGAUACGGUGCACCCUUGGCAGCUGUUGCUGAGUGAUGGUUCCCUCGGAA | 125 nM | 164 nM |  |  |  |
| ACAUCCAGAUUAAUCGUGGGCAUACUCGAUACCAGUAUUUUAAUCUACCCUUGGCAGCGACAUGAGGAUCACCCAUGUGCGAUGA |  |  | 12.8 nM | 21.1 nM |  |
| ACAUGAAGAACAGCGGUGGGCGCGCUCGAUACCAGUAUUUUAACCUACCCUUGGCAGCGACAUGAGGAUCACCCAUGUGAGAUGA |  |  | 17.3 nM | 26.9 nM |  |
| ACAUGAGGAUCACCCAUGUCACGGCACGAUACCAGCUGAUCCGGUGGCCCUUGGCAGCGUCACGUUUGGUCCCGCGGAUGACACG | 64.3 nM | 60.4 nM |  |  |  |
| ACAUGAGGAUCACCCAUGUUCCUCGCCGAUACCAGUGAAGAAGAACGCCCUUGGCAGCGGAAAGAAUAUAUUGGAGAUGAUAUAU |  |  | 219 nM | 316 nM |  |
| ACGACGCAUACAGAUACCAGUAGAACAUGAGGAUCACCCAUGUCUGAGGCGCUCCGCCACUGCCCUUGGCAGCUGUAUGCGUCAG | 9.7 nM | 14.2 nM |  |  |  |
| ACGACGCAUAGUGAUACCAGUAGAACAUGAGGAUCACCCAUGUCAGAUAUGUUCUAAUACUGCCCUUGGCAGCACUAUGCGUCAG | 260 nM | 134 nM |  |  |  |
| ACGUCCGGAUUGAUCGUGGGCAUGGUCGAUACCAGUAUUUUAAUCUACCCUUGGCAGCGACAUGAGGAUCACCCAUGUGCGAUGA |  |  | 16.9 nM | 42.6 nM |  |
| ACUAGUUGUGCAGAUACCAGACAUGAGGAUCACCCAUGUUUGGGAUCUAAUGAUCAUCUUGUCCCUUGGCAGCUGUACAUCUAGA |  |  | 78.5 nM | 33.9 nM |  |
| AGACAUGUAGGAUAAUUGACUAUUACAGAUACCAGACUGUCUAAUGUCCCUUGGCAGCUGCAUUACAUGAGGAUCACCCAUGUUA |  |  | 22.6 nM | 20.2 nM |  |
| AGCAUGUUAUCAGAUACCAGACAUCUUUUAAUACAUAUUACAUGAGGAUCACCCAUGUUGGUCCCUUGGCAGCUGAAAUAUUUCA | 256 nM | 80.5 nM |  |  |  |
| AGCCCAUUACAUGAGGAUCACCCAUGUGAUACCAGUCAGGAAACUGACCCUUGGCAGCGCAUGAGGAUCACCCAUGCGCUGGGCA |  |  | 12 nM | 11.4 nM |  |
| AGCCCUGUGCUAGAUACCAGCUACAUGAGGAUCACCCAUGUGCGUCAGAAAUGACUGUGUAGCCCUUGGCAGCUAAAUGCAUGUA |  |  | 11.8 nM | 28 nM |  |
| AGCGACAUGCGUGAUACCAGCUACAUGAGGAUCACCCAUGUAAGUAGGAAACUACUGUGUAGCCCUUGGCAGCACAAUGCAUGUC |  |  | 19.8 nM | 43.5 nM |  |
| AUAACAUGAGGAUCACCCAUGUAAGCAGAUACCAGCUAGGAAACUAGCCCUUGGCAGCUGCAAUCAUGGGUGUGGUAUCUGCUAA |  |  | 28.2 nM | 39.7 nM |  |
| AUAACAUGAGGAUCACCCAUGUAGAGUGAUACCAGACUACGUAAUGUCCCUUGGCAGCACAAGUAAAGUUACGAAUAAUGAUAGA | 179 nM | 50.8 nM |  |  |  |
| AUACCUAGUGAGUCGUGUUUCUUUUCAGAUACCAGACUUUUCGUUGUCCCUUGGCAGCUGUUUUACAUGAGGAUCACCCAUGUUG |  |  | 15.7 nM | 23.6 nM |  |
| AUCAUGUAAUCAGAUACCAGACAUCUUUUAAUACAUAUUACAUGAGGAUCACCCAUGUUGGUCCCUUGGCAGCUGAAAUAUUUUU | 197 nM | 86.8 nM |  |  |  |
| AUCGUACCUAAUGAUACCAGCAAGUGAUCAUAACAUGAGGAUCACCCAUGUAAUCAGUGAUGCCCUUGGCAGCAUAAUCGAUACA | 146 nM | 88 nM |  |  |  |
| AUCGUACCUGAGGAUACCAGCAUGUGAUCAUAACAUGAGGAUCACCCAUGUAAUCAGUGAUGCCCUUGGCAGCUUGGUCGGUACA | 51.6 nM | 26.4 nM |  |  |  |
| AUCUCGUUCAAUAUACCGCCUUGACUAGAUACCAGCAUGGACCCAUGCCCUUGGCAGCUGGACAUGAGGAUCACCCAUGUUUCAG | 12.4 nM | 14.6 nM |  |  |  |
| AUGUCGUUGAAUACAGCGGCAUGGAGUGAUACCAGAAUGAUCAAAUUCCCUUGGCAGCAUCACAUGAGGAUCACCCAUGUUCGAU | 29.1 nM | 34.3 nM |  |  |  |
| CAGCCUGGUUGGUAAAUCCCUCAUCGUGAUACCAGUCGAGUGAUCGACCCUUGGCAGCACAUGAGGAUCACCCAUGUGCUCGUAU |  |  | 25.1 nM | 23.1 nM |  |

| Sequence | apparent Kd (MS2 coat protein [2]; [5]) | apparent Kd (MS2 coat protein [2]; [6]) | apparent Kd (MS2 coat protein [2]; [7]) | apparent Kd (MS2 coat protein [2]; [8]) | other results |
| --- | --- | --- | --- | --- | --- |
| CGAUGAUCGAGGGAUACCAGAAAUGGUAUUCCUUUAUUUCUUACAUGAGGAUCACCCAUGUUCCCUUGGCAGCUUUUGAUCAUCG |  |  | 86.5 nM | 149 nM |  |
| CGCAACCCUAAGGGAUUGUGGUUAUUAGAUACCAGUAUGAUGCAAUACCCUUGGCAGCUAAUACAUGAGGAUCACCCAUGUUGCG |  |  |  | 59.5 nM |  |
| CUGGCAGGAUGAUCCGCUGUCAGGGCUGAUACCAGCCACGAAAGUGGCCCUUGGCAGCAGCAAACAUGAGGAUCACCCAUGUAAA | 144 nM | 266 nM |  |  |  |
| GACAUGAGGAUCACCCAUGUAUUGGGUGAUACCAGCCUGAAUCAUGGCCCUUGGCAGCACCGCGCUAACUUUAUGUUUGCGAACC | 49.7 nM | 160 nM |  |  |  |
| GAGCUGAUGUAGAGCGAAUAUUCGAGAGAUACCAGUACAGAAAUGUACCCUUGGCAGCUCAACUUUACAUGAGGAUCACCCAUGU |  |  | 13.7 nM | 25 nM |  |
| GCAAUACAUGAGGAUCACCCAUGUGCAGAUACCAGAGGUGUAUGCCUCCCUUGGCAGCUGCGACGCUCUGGCAUCUUGUGGGAUG | 51.8 nM | 48.8 nM |  |  |  |
| GGCGGACUUAUAGAUACCAGCACAUGAGGAUCACCCAUGUAUGGUCGCACCUCAGUCCUGUGCCCUUGGCAGCUAUAAUAGAUUU |  |  | 19.7 nM | 115 nM |  |
| GGCGGACUUAUAGAUACCAGCACAUGAGGAUCACCCAUGUUUGGUCGCACCUCAGUCCUGUGCCCUUGGCAGCUAUGAUAGAUUU |  |  | 17.3 nM | 95.1 nM |  |
| GGUAUUGGAACAGAUACCAGUAUCUGUUGAUCCUACAUGAGGAUCACCCAUGUUAGAAAGUACCCUUGGCAGCUGUAAUAAUGCC |  |  | 48.1 nM | 81.6 nM |  |
| GGUCUGAAAACCGAUCAAAGAUCGGAAGAUACCAGAGGGUGAUCCCUCCCUUGGCAGCUUCACAUGAGGAUCACCCAUGUAGACC | 192 nM | 151 nM |  |  |  |
| GGUGGCUGGAUCGAUACCAGCCACCACCGAUAGACCACAUGAGGAUCACCCAUGUUGGGUGGCCCUUGGCAGCGGUCCGGCUGCC | 278 nM | 1290 nM |  |  |  |
| GUGGAGACAUGAGAUACCAGUCUCUUUAACAUGAGGAUCACCCAUGUAAUGCUCCUCGGAGACCCUUGGCAGCUCAGUAUGAUGA |  |  | 39.9 nM | 157 nM |  |
| UAAUAAAUAAGUGAUACCAGCGAGAAAACAUGAGGAUCACCCAUGUUCGCCCAUGUUAAGCGCCCUUGGCAGCACAAAUAUAAAA |  |  | 26.1 nM | 84.9 nM |  |
| UAUACAUGAGGAUCACCCAUGUGCCAUGAUACCAGACAUGAAAAUGUCCCUUGGCAGCAUGGUGAUUGUAUAGCGGGAAACCCGA | 160 nM | 196 nM |  |  |  |
| UCGUGUAUAUCGGAUACCAGUGAAAUCGAUACAUGAGGAUCACCCAUGUGAGAGGAUGUACACCCUUGGCAGCUGUAUAUAUCUA | 32.8 nM | 14.7 nM |  |  |  |
| UCGUGUAUAUCGGAUACCAGUGAAAUCGAUACAUGAGGAUCACCCAUGUGAGUUGAUGUACACCCUUGGCAGCUGUAUAUAUCUA | 16.2 nM | 12.4 nM |  |  |  |
| UCUGGGUCCGCAAGGACCUGGAGUUGCGAUACCAGCACGGUAACGUGCCCUUGGCAGCGCACAUGAGGAUCACCCAUGUGGUGUU |  |  | 261 nM | 436 nM |  |
| UCUUACUUGGUAGAUACCAGCGUGUUAUCUUUCUUUUGACAUGAGGAUCACCCAUGUAUAUGCCCUUGGCAGCUGCGUAGUGUGU | 33.7 nM | 32.5 nM |  |  |  |
| UGACAUUGCUCAGAUACCAGACAUGAGGAUCACCCAUGUACCAAGAAAGUACAAUAAAAUGUCCCUUGGCAGCUGAGCAAUGUCU |  |  | 66.8 nM | 487 nM |  |
| UGACGAUACCUGGAUACCAGCGACAUGAGGAUCACCCAUGUAUGAGGAUCAGCCAUGUUAUGCCCUUGGCAGCCACGAAGGUCUU |  |  | 33 nM | 224 nM |  |
| UGGUACAUGAGGAUCACCCAUGUUCCAGAUACCAGUGUCCCGCUGCACCCUUGGCAGCUGGUGGCACAUGAGGAUCACCCAUGUG |  |  | 15 nM | 17.1 nM |  |
| UGUAACAUGAGGAUCACCCAUGUGAGUGAUACCAGAUUAGUAGUAGUCCCUUGGCAGCACAUUGGGCGAGUGUAUAGUCUAUGCG | 171 nM | 118 nM |  |  |  |
| UGUACAUGAGGAUCACCCAUGUUACGCGAUACCAGACAUGAGAGUGUCCCUUGGCAGCGUGGAGCUGAUACGGCGGGAAGCCGGA | 43.7 nM | 39.5 nM |  |  |  |
| UUCUACAUGAGGAUCACCCAUGUAAACGAUACCAGACGAGUAUUAGUCCCUUGGCAGCGUAGAGUGUCGUUUAUAGUAGGAUACC | 22.7 nM |  |  |  |  |
| UUGGUACGACAGCUCAUAUAAGCAUGUGAUACCAGACUGGAAACAGUCCCUUGGCAGCACUUUACAUGAGGAUCACCCAUGUCGG |  |  | 221 nM | 191 nM |  |
| UUUGAUAGGACAGAUACCAGCGUGUUAUAGAACAUGAGGAUCACCCAUGUAGUGAUCAAGCGCCCUUGGCAGCUGGUUUGUUAGG | 229 nM | 395 nM |  |  |  |
